# Calls of active or inactive are those of the source. The calls are words filed in the database; no cut-off is given here.
# What was measured:
# Homo sapiens [1] = species on record: Homo sapiens; assay: (§1) Co-operativity factor, ratio of Ki for displacement of (2S,4R)-N-(4-bromobenzyl)-4-hydroxy-1-(3,3,3-trifluoropropanoyl)pyrrolidine-2-carboxamide from VBC E3 ligase (unknown origin) binary complex assessed as inhibition constant to Ki for displacement of (2S,4R)-N-(4-bromobenzyl)-4-hydroxy-1-(3,3,3-trifluoropropanoyl)pyrrolidine-2-carboxamide from dual VBC E3 ligase (unknown origin) ternary complex assessed as inhibition constant by ITC assay
# [2] = biological target: T1, Von Hippel-Lindau disease tumor suppressor/Elongin B/Elongin C (Homo sapiens, UniProt P40337); assay: Displacement of (2S,4R)-N-(4-bromobenzyl)-4-hydroxy-1-(3,3,3-trifluoropropanoyl)pyrrolidine-2-carboxamide from dual VBC E3 ligase (unknown origin) ternary complex assessed as inhibition constant by 19F NMR assay; assay type: protein-complex assay
# Summary of the method: (§2)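 Same 19F CPMG displacement format, with spy molecule 19 at 50 μM and VBC at 1 μM. PROTAC was titrated over a range of concentrations, with spy-only and spy+VBC spectra as the 100% and 0% displacement controls. IC50 was read as 50% dissociation of the spy–VBC complex.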
# [3] = biological target: T1, Von Hippel-Lindau disease tumor suppressor/Elongin B/Elongin C; assay: Displacement of (2S,4R)-N-(4-bromobenzyl)-4-hydroxy-1-(3,3,3-trifluoropropanoyl)pyrrolidine-2-carboxamide from dual VBC E3 ligase (unknown origin) ternary complex by 19F NMR assay; assay type: protein-complex assay; summary of the method: as §2
# Homo sapiens [4] = species on record: Homo sapiens; assay: as §1, with “19F NMR” for “ITC”
# [5] = biological target: T1, Von Hippel-Lindau disease tumor suppressor/Elongin B/Elongin C; assay: (§3) Displacement of (2S,4R)-N-(4-bromobenzyl)-4-hydroxy-1-(3,3,3-trifluoropropanoyl)pyrrolidine-2-carboxamide from VBC E3 ligase (unknown origin) binary complex by 19F NMR assay; assay type: protein-complex assay
# Summary of the method: (§4)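 Competitive 19F CPMG NMR displacement of spy molecule 19 (50 μM) from VBC (1 μM) across a titration of PROTAC concentrations. Free spy alone and spy with VBC served as the 100% and 0% displacement controls. For ternary runs Brd4(2) was present at 10 μM.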
# [6] = biological target: T1, Von Hippel-Lindau disease tumor suppressor/Elongin B/Elongin C; assay: Displacement of (2S,4R)-N-(4-bromobenzyl)-4-hydroxy-1-(3,3,3-trifluoropropanoyl)pyrrolidine-2-carboxamide from VBC E3 ligase (unknown origin) binary complex assessed as inhibition constant by 19F NMR assay; assay type: protein-complex assay
# Summary of the method: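 Binary competition by 19F CPMG NMR, without Brd4(2): spy molecule 19 at 50 μM, VBC at 1 μM, titrated with increasing PROTAC concentrations. Spy molecule alone and spy molecule plus VBC served as 100% and 0% displacement references.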
# [7] = biological target: T1, Von Hippel-Lindau disease tumor suppressor/Elongin B/Elongin C; assay: Binding affinity to VCB E3 ligase (unknown origin) assessed as binary equilibrium dissociation constant by 19F NMR assay; assay type: protein-complex assay
# [8] = biological target: T2, von Hippel-Lindau disease tumor suppressor/Bromodomain-containing protein 4/Elongin-B/Elongin-C (Homo sapiens, UniProt O60885+P40337+Q15369+Q15370); assay: Displacement of (2S,4R)-N-(4-bromobenzyl)-4-hydroxy-1-(3,3,3-trifluoropropanoyl)pyrrolidine-2-carboxamide from BRD4 bromodomain 2/VBC E3 ligase (unknown origin) ternary complex assessed as inhibition constant by 19F NMR assay; assay type: protein assay
# Summary of the method: (§5)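 19F CPMG NMR displacement of spy molecule 19 (50 μM) from VBC (1 μM) with increasing PROTAC concentrations, in the presence of 10 μM Brd4(2). Spectra of free spy molecule and spy molecule with VBC set 100% and 0% displacement.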
# [9] = biological target: T2, von Hippel-Lindau disease tumor suppressor/Bromodomain-containing protein 4/Elongin-B/Elongin-C; assay: Displacement of (2S,4R)-N-(4-bromobenzyl)-4-hydroxy-1-(3,3,3-trifluoropropanoyl)pyrrolidine-2-carboxamide from BRD4 bromodomain 2/VBC E3 ligase (unknown origin) ternary complex by 19F NMR assay; assay type: protein assay; summary of the method: as §5
# Homo sapiens [10] = species on record: Homo sapiens; assay: as §1, with “BRD4 bromodomain 2/VBC” for “dual VBC”, “19F NMR” for “ITC”
# Homo sapiens [11] = species on record: Homo sapiens; assay: as §1, with “BRD4 bromodomain 2/VBC” for “dual VBC”
# Homo sapiens [12] = species on record: Homo sapiens; assay: as §1, with “BRD4 bromodomain 2/VBC” for “dual VBC”, “SPR” for “ITC”
# [13] = Displacement of (2S,4R)-N-(4-bromobenzyl)-4-hydroxy-1-(3,3,3-trifluoropropanoyl)pyrrolidine-2-carboxamide from BRD3 bromodomain 1/VBC E3 ligase (unknown origin) ternary complex by 19F NMR assay; set-up: species or system Homo sapiens
# [14] = Displacement of (2S,4R)-N-(4-bromobenzyl)-4-hydroxy-1-(3,3,3-trifluoropropanoyl)pyrrolidine-2-carboxamide from BRD3 bromodomain 1/VBC E3 ligase (unknown origin) ternary complex assessed as inhibition constant by 19F NMR assay; set-up: species or system Homo sapiens
# [15] = Displacement of (2S,4R)-N-(4-bromobenzyl)-4-hydroxy-1-(3,3,3-trifluoropropanoyl)pyrrolidine-2-carboxamide from BRD3 bromodomain 2/VBC E3 ligase (unknown origin) ternary complex by 19F NMR assay; set-up: species or system Homo sapiens
# [16] = Displacement of (2S,4R)-N-(4-bromobenzyl)-4-hydroxy-1-(3,3,3-trifluoropropanoyl)pyrrolidine-2-carboxamide from BRD3 bromodomain 2/VBC E3 ligase (unknown origin) ternary complex assessed as inhibition constant by 19F NMR assay; set-up: species or system Homo sapiens
# [17] = biological target: Von Hippel-Lindau disease tumor suppressor/Elongin B/Elongin C (Homo sapiens) (UniProt P40337+Q15370+Q15369); assay: as §3; assay type: protein-complex assay; summary of the method: as §4
# Von Hippel-Lindau disease tumor suppressor/Elongin B/Elongin C (Homo sapiens), sequence (P40337 whole entry, looked up): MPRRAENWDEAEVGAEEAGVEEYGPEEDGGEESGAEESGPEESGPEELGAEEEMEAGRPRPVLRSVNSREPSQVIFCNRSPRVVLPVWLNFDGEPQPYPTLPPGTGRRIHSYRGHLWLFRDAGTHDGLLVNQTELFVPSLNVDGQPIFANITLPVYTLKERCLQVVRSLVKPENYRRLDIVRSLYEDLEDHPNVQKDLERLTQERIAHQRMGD
# Von Hippel-Lindau disease tumor suppressor/Elongin B/Elongin C (Homo sapiens), sequence (Q15369 whole entry, looked up): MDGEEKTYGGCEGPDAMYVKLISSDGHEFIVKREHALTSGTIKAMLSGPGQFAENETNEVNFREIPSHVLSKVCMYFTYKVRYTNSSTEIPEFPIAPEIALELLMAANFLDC
# Von Hippel-Lindau disease tumor suppressor/Elongin B/Elongin C (Homo sapiens), sequence (Q15370 whole entry, looked up): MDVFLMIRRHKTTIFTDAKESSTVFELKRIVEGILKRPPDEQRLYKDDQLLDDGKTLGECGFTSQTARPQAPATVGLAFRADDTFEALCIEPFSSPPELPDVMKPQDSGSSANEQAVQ
# T2 sequence (P40337 whole entry, looked up, other chains not shown): as the sequence (P40337 whole entry, looked up) above
# T2 sequence (Q15369 whole entry, looked up, other chains not shown): as the sequence (Q15369 whole entry, looked up) above
# T2 sequence (Q15370 whole entry, looked up, other chains not shown): as the sequence (Q15370 whole entry, looked up) above
# T1 sequence (P40337 whole entry, looked up): as the sequence (P40337 whole entry, looked up) above
Kd [7] [nM],SMILES,IC50 [5] [nM],Ki [6] [nM],Ki [8] [nM],IC50 [9] [nM],Ratio Ki (Homo sapiens [10]),Ratio Ki (Homo sapiens [11]),further results
–,Cc1ncsc1-c1ccc(CNC(=O)[C@@H]2C[C@@H](O)CN2C(=O)[C@@H](NC(=O)COCCOCCOCCOCCOCCOCC(=O)N[C@H](C(=O)N2C[C@H](O)C[C@H]2C(=O)NCc2ccc(-c3scnc3C)cc2)C(C)(C)C)C(C)(C)C)cc1,–,–,–,–,–,–,Ratio Ki (Homo sapiens [1]): 7; Ki [2]: 39 nM; IC50 [3]: 277 nM; Ratio Ki (Homo sapiens [4]): 7
–,Cc1ncsc1-c1ccc(CNC(=O)[C@@H]2C[C@H](O)CN2C(=O)[C@@H](NC(=O)COCCOCCOCCOCCOCC(=O)N[C@H](C(=O)N2C[C@@H](O)C[C@H]2C(=O)NCc2ccc(-c3scnc3C)cc2)C(C)(C)C)C(C)(C)C)cc1,888,287,–,–,–,–,–
67000,Cc1ncsc1-c1ccc(CNC(=O)[C@@H]2C[C@@H](O)CN2C(=O)CC(C)(C)C)cc1C(F)(F)F,–,–,–,–,–,–,–
25000,Cc1ncsc1-c1ccc(CNC(=O)[C@@H]2C[C@@H](O)CN2C(=O)C(F)(F)F)cc1,–,–,–,–,–,–,–
–,CC(=O)N1c2ccc(-c3ccc(C(=O)NCCOCCOCC(=O)N[C@H](C(=O)N4C[C@H](O)C[C@H]4C(=O)NCc4ccc(-c5scnc5C)cc4)C(C)(C)C)cc3)cc2[C@H](Nc2ccc(Cl)cc2)C[C@@H]1C,1210,529,1190,2110,0.4,0.1,Ratio Ki (Homo sapiens [12]): 0.2
–,CC(=O)N1c2ccc(-c3ccc(C(=O)NCCOCCOCCOCCOCC(=O)N[C@H](C(=O)N4C[C@H](O)C[C@H]4C(=O)NCc4ccc(-c5scnc5C)cc4)C(C)(C)C)cc3)cc2[C@H](Nc2ccc(Cl)cc2)C[C@@H]1C,1140,471,597,1310,0.8,0.6,Ratio Ki (Homo sapiens [12]): 0.4
–,Cc1ncsc1-c1ccc(CNC(=O)[C@@H]2[C@H](F)[C@@H](O)CN2C(=O)[C@@H](NC(=O)COCCOCCOCCNC(=O)C[C@@H]2N=C(c3ccc(Cl)cc3)c3c(sc(C)c3C)-n3c(C)nnc32)C(C)(C)C)cc1,3020,2060,71,346,29,29,–
–,Cc1ncsc1-c1ccc(CNC(=O)[C@@H]2C[C@@H](O)CN2C(=O)[C@@H](NC(=O)COCCOCCOCCNC(=O)C[C@@H]2N=C(c3ccc(Cl)cc3)c3c(sc(C)c3C)-n3c(C)nnc32)C(C)(C)C)cc1,–,–,–,–,–,–,IC50 [13]: 660 nM; Ki [14]: 118 nM; IC50 [15]: 708 nM; Ki [16]: 153 nM
–,Cc1ncsc1-c1ccc(CNC(=O)[C@@H]2C[C@H](O)CN2C(=O)[C@@H](NC(=O)COCCOCCOCCOCCOCCOCC(=O)N[C@H](C(=O)N2C[C@@H](O)C[C@H]2C(=O)NCc2ccc(-c3scnc3C)cc2)C(C)(C)C)C(C)(C)C)cc1,–,–,–,–,–,–,Activity [17]: Active

SMILES,Kd [7] [nM],IC50 [5] [nM],Ki [6] [nM],Ki [8] [nM],IC50 [9] [nM],Ratio Ki (Homo sapiens [10]),Ratio Ki (Homo sapiens [11]),further results
O=C(NCc1ccc(Br)cc1)[C@@H]1C[C@@H](O)CN1C(=O)CC(F)(F)F,145000,–,–,–,–,–,–,–
